Experimental findings from PubChem BioAssay are described below.

Active and inactive are the calls of the source.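 How the source made its calls, unless noted: active means NADPH fluorescence slope more negative than the mean of all samples by about 3 SD, 99.7% confidence; inactive means the rest.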

A short description of assay [1]: inhibitors of TNFa-induced NFkB p65 translocation, primary screen, imaging, HUVEC, MLSMR starter and 10KST1 sets (AID 438;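 active means inhibition above 20% together with a positive visual image hit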;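 further: compound added about 3h40 before a 20 min TNFalpha stimulation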;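 on inhibition: signal is the nuclear over cytoplasmic p65 intensity ratio per well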). As to conditions: HUVEC TNFa-induced p65 nuclear translocation; cell count: measured here: nuclei count (cytotoxicity indicator), at 2.08 µM; inhibition: at 2 µM, stronger effect = higher value, 0% TNFa-plus-vehicle, 100% no-TNFa wells.
The nature of assay [2]: reduction of polyQ htt aggregates in cells – imaging, exon1htt(103Q)mCFP cells, high-content imaging, primary screen (AID 483;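 active means visual image review flags a hit and inhibition of aggregation exceeds 20%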;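 further: compound exposure lasted 3 days before fixation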;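 on nuclei count: percent of the per-plate median nuclei count of sample wells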). As to conditions: exon1htt(103Q)mCFP cell line, aggregate imaging, at 2 µM; inhibition of aggregation: stronger effect = higher value; nuclei count: measured here: cell count, toxicity.
Assay [3] in a line: endothelial E-selectin expression blockers – imaging, HUVEC, immunofluorescence, MLSMR starter and 10KST1 sets, primary screen (AID 487;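 active means visually confirmed hit in the image check and inhibition above 20%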;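 on inhibition: signal is fraction of cell area covered by stained E-selectin grains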;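 on nuclei count: 100% = median nuclei count of all wells on the same plate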). The conditions noted are these: HUVEC TNFalpha-induced E-selectin immunofluorescence imaging, at 2 µM; inhibition: stronger effect = higher value; nuclei count: measured here: cell number, toxicity.
Assay [4] concerns the target Voltage-gated potassium channel subunit beta-2 (Rattus norvegicus) (UniProt P62483). Nature of the assay: inhibitors of rat Kvbeta2 reductase activity – biochemical, NADPH fluorescence, primary screen (AID 622;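 active means fluorescence slope higher than the sample average by over 3 SD, cut at about -0.22 in these data, passing the limit was not always enough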;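 further: slope of raw intensity against log time taken from 70 to 1610 s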). The conditions noted are these: recombinant KvBeta, 4-cyanobenzaldehyde reduction, at 10 µM, stronger effect = higher value.
For assay [5] the target is unchanged. Nature of the assay: enhancers of rat Kvbeta2 NADPH turnover – biochemical, NADPH fluorescence, primary screen (AID 623).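 Further: fluorescence intensity change per second fitted from 20 to 320 s.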 The conditions noted are these: Recombinant KvBeta, NADPH fluorescence decrease slope, 10 min; at 10 µM; stronger effect = lower value.
For assay [6], the target named is Muscarinic acetylcholine receptor M4 (Homo sapiens) (UniProt P08173). Nature of the assay: M4-linked GIRK flux change, two-sided – cell-based, HEK293 M4/GIRK, thallium flux, BTC-AM, M4 allosteric agonist project, primary screen (AID 625;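 active means fluorescence slope after compound addition differing from the mean of all tested samples at 99.7% confidence, mostly higher but some lower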;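 further: thallium influx through GIRK channels coupled to M4 in HEK293 cells with BTC-AM dye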). The conditions noted are these: at 10 µM, actives lie on both sides. The method, boiled down: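 Material: HEK293 cells with M4 receptor and GIRK channels; Times: cells overnight at 37 °C, BTC-AM loading 1 h, reads 2 min total; Technique: kinetic BTC-AM fluorescence sampled at 1 Hz, 10 s pre-addition baseline; Read-out basis: slope over 15–24 s of trace normalized to starting intensity; Controls: carbachol positive, DMSO negative.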
Sequence of Muscarinic acetylcholine receptor M4 (Homo sapiens) (P08173 whole entry, looked up): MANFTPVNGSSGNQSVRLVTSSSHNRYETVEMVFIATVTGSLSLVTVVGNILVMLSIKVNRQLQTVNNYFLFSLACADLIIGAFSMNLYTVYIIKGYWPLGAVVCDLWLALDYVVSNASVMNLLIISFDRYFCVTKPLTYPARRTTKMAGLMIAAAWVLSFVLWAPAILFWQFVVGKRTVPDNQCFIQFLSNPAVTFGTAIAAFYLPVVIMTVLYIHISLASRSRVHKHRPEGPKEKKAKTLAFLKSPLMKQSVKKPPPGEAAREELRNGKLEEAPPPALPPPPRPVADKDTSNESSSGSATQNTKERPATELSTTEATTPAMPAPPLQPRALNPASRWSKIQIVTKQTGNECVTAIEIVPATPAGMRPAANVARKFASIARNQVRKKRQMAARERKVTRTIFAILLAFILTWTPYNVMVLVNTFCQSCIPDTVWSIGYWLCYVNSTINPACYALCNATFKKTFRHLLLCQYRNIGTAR

Assay [7] is described as follows: blockers of RIG-like receptor reporter activation – cell-based, Sendai virus stimulus, luciferase, 10K MLSCN set, TLR/RLR signaling modifier project, primary screen (AID 602276;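 active means inhibition at or above 50% at 10 µM; inactive means inhibition below 50%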;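 further: firefly luciferase from ISG56 promoter only with Renilla not read in this screen; 0% = Sendai virus plus DMSO and 100% = medium plus DMSO without virus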). As to conditions: HEK293 RL24 IRF3 luciferase reporter, at 10 µM, stronger effect = higher value.
A short description of assay [8]: TLR3 IRF3 reporter activation blockers – cell-based, poly I:C stimulus, luciferase, 10K MLSCN set, primary screen (AID 602277;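 active means inhibition of the reporter signal at or above 50%; inactive means inhibition below 50%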). As to conditions: HEK293-TLR3 RL24 IRF3 luciferase reporter, at 10 µM, stronger effect = higher value. (A reporter such as luciferase makes a cellular process visible.)

Sequence of Voltage-gated potassium channel subunit beta-2 (Rattus norvegicus) (P62483 whole entry, looked up): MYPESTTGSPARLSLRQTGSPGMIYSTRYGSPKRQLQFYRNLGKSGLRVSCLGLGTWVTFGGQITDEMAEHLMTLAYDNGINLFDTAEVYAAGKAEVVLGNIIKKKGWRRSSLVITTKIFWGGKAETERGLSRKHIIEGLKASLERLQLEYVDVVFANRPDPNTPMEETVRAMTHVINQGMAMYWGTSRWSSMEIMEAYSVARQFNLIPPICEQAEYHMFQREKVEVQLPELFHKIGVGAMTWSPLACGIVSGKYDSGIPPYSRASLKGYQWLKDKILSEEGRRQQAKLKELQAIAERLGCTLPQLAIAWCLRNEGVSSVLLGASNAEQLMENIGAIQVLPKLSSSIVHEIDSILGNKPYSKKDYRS

Take `COc1ccc(/C(O)=C2/C(=O)C(=O)N(Cc3cccnc3)C2c2ccncc2)cc1F` (centres undefined): the cell count in assay [1] was 574. Further, the inhibition (usually the change of the read-out against control, counted positive when it falls) in assay [1] is -7.6% (inactive); in assay [3], -3.5% (inactive); in assay [7], 8.93% (inactive); in assay [8] it was 16.5% (inactive). The inhibition of aggregation in assay [2] was -2.8% (inactive). For the same compound, the nuclei count in assay [2] was 106%; in assay [3] it was 117%. Moreover, the results for the fluorescence slope in assay [4] and in assay [6] were -0.574 (inactive) and 0.00672 (inactive), respectively. For the same compound, the NADPH fluorescence slope in assay [5] is -8.3e-05 (inactive).

As for `Cn1c(Cc2ccccc2)nnc1SCC(=O)NC1CCCCC1`, the cell count in assay [1] was determined as 327. For the same compound, the inhibition in assay [1] was -2.3% (inactive); in assay [3] it was -136% (inactive); in assay [7] it was 16.3% (inactive); in assay [8], 0.751% (inactive). Moreover, in assay [2], the inhibition of aggregation was -1% (inactive). The nuclei count in assay [2] was determined as 94.8%; in assay [3], 120%. In addition, the values for the fluorescence slope in assay [4] and in assay [6] were -0.0696 (active) and 0.0079 (inactive), respectively. Moreover, the NADPH fluorescence slope in assay [5] is -3.5e-05 (inactive).

Turning to `O=C(CCNC(=O)Cn1ccc2ccccc2c1=O)NCCN1CCN(c2ccccc2F)CC1`, in assay [1], the cell count came out at 335. Also, the inhibition in assay [1] was -5.7% (inactive); in assay [3] it was 1.6% (inactive); in assay [7] it was 12.1% (inactive); in assay [8] it was 14.1% (inactive). Besides, the inhibition of aggregation in assay [2] was -19.4% (inactive). Further, the nuclei count in assay [2] and in assay [3] was 104% each time. For the same compound, the fluorescence slope in assay [4] was -0.528 (inactive); in assay [6], 0.00558 (inactive). The NADPH fluorescence slope in assay [5] is 3.6e-05 (inactive).

Consider `CCCCNC(=O)c1c(C)cc(=O)oc1C`, for which the cell count in assay [1] was found to be 541. For the same compound, the inhibition is -21.8% (inactive) in assay [1], -29% (inactive) in assay [3], 18.4% (inactive) in assay [7] and 14% (inactive) in assay [8]. Further, the inhibition of aggregation in assay [2] was -12.9% (inactive). Also, the figures for the nuclei count in assay [2] and in assay [3] were 141% and 106%, respectively. Also, the fluorescence slope is -0.531 (inactive) in assay [4] and 0.0056 (inactive) in assay [6]. Moreover, the NADPH fluorescence slope in assay [5] was -2.1e-05 (inactive).

`CC1(C)Cc2c(sc3ncnc(N)c23)CO1`: the cell count in assay [1] turned out to be 545. Also, the inhibition in assay [1] is -14.9% (inactive); in assay [3], -122% (inactive); in assay [7], 15.3% (inactive); in assay [8], 16.7% (inactive). Moreover, the inhibition of aggregation in assay [2] was 5.4% (inactive). The nuclei count in assay [2] was 114%; in assay [3], 108%. The fluorescence slope in assay [4] is -0.384 (inactive); in assay [6] it was 0.00833 (inactive). In addition, the NADPH fluorescence slope in assay [5] was -2.5e-05 (inactive).

In the case of `COc1ccccc1C(=O)NCCc1nc2ccccc2n1C`, the cell count in assay [1] was found to be 564. Further, the inhibition was -11.3% (inactive) in assay [1], 15.5% (inactive) in assay [3], -9.79% (inactive) in assay [7] and -4.78% (inactive) in assay [8]. Also, in assay [2], the inhibition of aggregation was -5.2% (inactive). Also, the nuclei count in assay [2] turned out to be 113%; in assay [3], 101%. In addition, the results for the fluorescence slope in assay [4] and in assay [6] were -0.294 (inactive) and 0.00691 (inactive), respectively. Moreover, in assay [5], the NADPH fluorescence slope was -2.3e-05 (inactive).

`COc1ccc(Cl)cc1NC(=O)c1oc(C)nc1C`: the cell count in assay [1] came out at 555. The inhibition in assay [1] is -0.7% (inactive); in assay [3] it was -1% (inactive); in assay [7], 25.6% (inactive); in assay [8] it was 42.6% (inactive). Besides, the inhibition of aggregation in assay [2] was -0.3% (inactive). Moreover, the nuclei count in assay [2] came out at 97.4%; in assay [3], 108%. The fluorescence slope is -0.35 (inactive) in assay [4] and 0.00568 (inactive) in assay [6]. The NADPH fluorescence slope in assay [5] is -4.4e-05 (inactive).

Turning to `CCOC(=O)c1[nH]c2ccc(F)cc2c1NC(=O)C(C)N1CCc2cc(OC)c(OC)cc2C1` (centres undefined), the cell count in assay [1] was 436. The inhibition in assay [1] was 0.5% (inactive); in assay [3], 42.5% (inactive); in assay [7], -0.796% (inactive); in assay [8] it was 35.3% (inactive). The inhibition of aggregation in assay [2] was 15.1% (inactive). In addition, the nuclei count in assay [2] came to 76.9%; in assay [3], 96%. In addition, the results for the fluorescence slope in assay [4] and in assay [6] were -0.574 (inactive) and 0.00265 (inactive), respectively. Besides, the NADPH fluorescence slope in assay [5] is -3.4e-05 (inactive).

`Cc1ccccc1CS(=O)(=O)CCC(=O)N1CCN(c2ccc(N3CCOCC3)nn2)CC1`: the cell count in assay [1] stood at 318. Moreover, the inhibition in assay [1] was -0.9% (inactive); in assay [3], -146% (inactive); in assay [7], 3.04% (inactive); in assay [8], 12.2% (inactive). The inhibition of aggregation in assay [2] is -19.9% (inactive). Further, the results for the nuclei count in assay [2] and in assay [3] were 81% and 87.2%, respectively. In addition, the fluorescence slope is -0.424 (inactive) in assay [4] and 0.00541 (inactive) in assay [6]. Also, the NADPH fluorescence slope in assay [5] is -8.7e-08 (inactive).

With `CCc1ccc(NC(=O)c2cc(-c3ccco3)on2)cc1`, the cell count in assay [1] was found to be 382. The inhibition is -5.1% (inactive) in assay [1], 6.4% (inactive) in assay [3], -42.1% (inactive) in assay [7] and -129% (inactive) in assay [8]. Moreover, in assay [2], the inhibition of aggregation is 7.7% (inactive). Also, the nuclei count was found to be 99.2% in assay [2] and 93.1% in assay [3]. Further, the fluorescence slope was -0.44 (inactive) in assay [4] and 0.00523 (inactive) in assay [6]. The NADPH fluorescence slope in assay [5] is -4.3e-05 (inactive).

On to `CCOc1ccc(OCC)c2sc(C)nc12`, for which, in assay [1], the cell count amounted to 339. The inhibition was 2.4% (inactive) in assay [1], 1% (inactive) in assay [3], 12.4% (inactive) in assay [7] and -8.47% (inactive) in assay [8]. In addition, the inhibition of aggregation in assay [2] was 8.2% (inactive). Also, the nuclei count in assay [2] amounted to 102%; in assay [3] it was 106%. For the same compound, the fluorescence slope in assay [4] was -0.591 (inactive); in assay [6], 0.00571 (inactive). The NADPH fluorescence slope in assay [5] is -5.9e-05 (inactive).

Take `CS(=O)(=O)Nc1ccc(C(=O)NCc2ccc3c(c2)OCO3)cc1`: the cell count in assay [1] stood at 409. For the same compound, the inhibition in assay [1] is -5.7% (inactive); in assay [3] it was -42.6% (inactive); in assay [7], 9.26% (inactive); in assay [8], 4.21% (inactive). Further, in assay [2], the inhibition of aggregation is 16.6% (inactive). The nuclei count was 66.5% in assay [2] and 108% in assay [3]. The figures for the fluorescence slope in assay [4] and in assay [6] were -0.472 (inactive) and 0.00561 (inactive), respectively. Besides, the NADPH fluorescence slope in assay [5] is -1.7e-05 (inactive).

With `CCCOc1nc(N)c(C#N)c(-c2ccccc2F)c1C#N`, the cell count in assay [1] amounted to 359. Besides, the inhibition in assay [1] was 1.2% (inactive); in assay [3] it was -22.8% (inactive); in assay [7], 9.25% (inactive); in assay [8] it was 14% (inactive). The inhibition of aggregation in assay [2] is 10.7% (inactive). Besides, the figures for the nuclei count in assay [2] and in assay [3] were 98.5% and 99.6%, respectively. Besides, the fluorescence slope in assay [4] was -0.547 (inactive); in assay [6], 0.00463 (inactive). The NADPH fluorescence slope in assay [5] was 2.2e-05 (inactive).

Take `Cc1cc2c(cc(C(=O)NCc3cccnc3)n2Cc2ccc(Cl)cc2)o1`: the cell count in assay [1] was determined as 672. The inhibition in assay [1] was -16.6% (inactive); in assay [3] it was -91.9% (inactive); in assay [7], 12.1% (inactive); in assay [8], 14.8% (inactive). In assay [2], the inhibition of aggregation was -46.1% (inactive). Further, the figures for the nuclei count in assay [2] and in assay [3] were 127% and 99.8%, respectively. Further, the fluorescence slope in assay [4] was -0.49 (inactive); in assay [6], 0.00518 (inactive). Further, in assay [5], the NADPH fluorescence slope is -2.7e-06 (inactive).
